# Results reported in ChEMBL document CHEMBL4622977, “A CNS-Targeting Prodrug Strategy for Nuclear Receptor Modulators” (J Med Chem, 2020).
# Calls of active or inactive are those of the source. The rule behind the calls is not given here.
# How the values were obtained:
# [1] = AUC (0.5 to 6 hrs) in C57BL/6 mouse serum at 9.14 umol/kg, ip by LC-MS/MS analysis; format: ADME, organism-based; set-up: time upper 6 hr, dose 9.14 umol/kg, time lower 0.5 hr, route intraperitoneal; settings: in vivo
# Procedure, shortened: (§1)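 Male wild-type C57BL/6 mice (8−10 weeks, n=3 per time point) received parent drug or equimolar prodrug at […] i.p. in DMSO. Brain and serum were collected at 0.5, 2 and 6 h. Parent acid was quantified by LC-MS/MS against vehicle-tissue standard curves with d₆-sobetirome internal standard. AUC0.5–6 h was computed from the time course; mean ± SEM.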
# [2] = AUC (0.5 to 6 hrs) in C57BL/6 mouse brain assessed as GW501516 level at 9.14 umol/kg, ip by LC-MS/MS analysis; format: ADME, organism-based; set-up: time 0.5-6 hr, dose 9.14 umol/kg, route intraperitoneal; settings: in vivo; procedure, shortened: as §1
# [3] = AUC (0.5 to 6 hrs) in C57BL/6 mouse serum assessed as GW501516 level at 9.14 umol/kg, ip by LC-MS/MS analysis; format: ADME, organism-based; set-up: dose 9.14 umol/kg, time upper 6 hr, time lower 0.5 hr, route intraperitoneal; settings: in vivo; procedure, shortened: as §1
# [4] = Brain to serum concentration ratio, Kp of the compound in C57BL/6 mouse assessed as GW501516 level at 9.14 umol/kg, ip by LC-MS/MS analysis; format: ADME, organism-based
# Procedure, shortened: (§2)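 Brain-to-serum ratio Kp was calculated from brain and serum parent-drug AUC0.5–6 h (ng/g*h). These AUCs came from male C57BL/6 mice (n=3 per time point) given parent drug or equimolar prodrug at […] i.p. in DMSO, sampled at 0.5, 2 and 6 h. Parent acid was quantified by LC-MS/MS with d₆-sobetirome internal standard.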
# [5] = Prodrug conversion in C57BL/6 mouse brain assessed as GW501516 level at 9.14 umol/kg, ip measured after 1 hr in presence of FAAH inhibitor PF-3845 by LC-MS/MS analysis; format: ADME, organism-based; settings: in vivo
# Procedure, shortened: (§3)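 Male C57BL/6 mice (n=3) received PF-3845 at 1 mg/kg i.p., then prodrug at […] i.p. 1 h later; comparators received prodrug alone. Vehicle was DMSO. Whole brain was taken 1 h after prodrug and homogenized in water with d₆-sobetirome internal standard. It was extracted with EtOAc/MeCN and parent acid was measured by LC-MS/MS; mean ± SEM, 2-tailed unpaired t test.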
# [6] = AUC (0.5 to 6 hrs) in C57BL/6 mouse brain assessed as tazarotenic acid level at 9.14 umol/kg, ip by LC-MS/MS analysis; format: ADME, organism-based; set-up: time lower 0.5 hr, dose 9.14 umol/kg, time upper 6 hr, route intraperitoneal; settings: in vivo; procedure, shortened: as §1
# [7] = AUC (0.5 to 6 hrs) in C57BL/6 mouse serum assessed as tazarotenic acid level at 9.14 umol/kg, ip by LC-MS/MS analysis; format: ADME, organism-based; set-up: time lower 0.5 hr, dose 9.14 umol/kg, time upper 6 hr, route intraperitoneal; settings: in vivo; procedure, shortened: as §1
# [8] = Brain to serum concentration ratio, Kp of the compound in C57BL/6 mouse assessed as tazarotenic acid level at 9.14 umol/kg, ip by LC-MS/MS analysis; format: ADME, organism-based; procedure, shortened: as §2
# [9] = Prodrug conversion in C57BL/6 mouse brain assessed as tazarotenic acid level at 9.14 umol/kg, ip measured after 1 hr in presence of FAAH inhibitor PF-3845 by LC-MS/MS analysis; format: ADME, organism-based; settings: in vivo; procedure, shortened: as §3
# Mus musculus [10] = assay: In vivo agonist activity at RAR in C57BL/6 mouse assessed upregulation of Adam10 gene expression in brain at 9.14 umol/kg, ip administered once daily for 7 days by Trizol reagent based RT-qPCR analysis; format: functional, organism-based
# Procedure, shortened: (§4)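 Male C57BL/6 mice (n=5) were dosed once daily for 7 days i.p. with parent drug at […], equimolar prodrug, or vehicle. The vehicle was 1:1:8 Kolliphor:NMP:water. Target gene expression was compared between groups per tissue by 2-tailed unpaired t test.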
# [11] = Hepatotoxicity in C57BL/6 mouse assessed effect on Rarres2 gene expression at 9.14 umol/kg, ip administered once daily for 7 days by Trizol reagent based RT-qPCR analysis; settings: in vivo, 168 h
# [12] = mouse, in vivo, ip
# in vivo = settings: C57BL/6, mouse, brain/serum, ip, 9.14 umol/kg
# [13] = AUC (0.5 to 6 hrs) in C57BL/6 mouse brain assessed as tesaglitazar level at 9.14 umol/kg, ip by LC-MS/MS analysis; format: ADME, organism-based; set-up: time upper 6 hr, dose 9.14 umol/kg, time lower 0.5 hr, route intraperitoneal; settings: in vivo; procedure, shortened: as §1
# [14] = AUC (0.5 to 6 hrs) in C57BL/6 mouse serum assessed as tesaglitazar level at 9.14 umol/kg, ip by LC-MS/MS analysis; format: ADME, organism-based; set-up: time lower 0.5 hr, dose 9.14 umol/kg, time upper 6 hr, route intraperitoneal; settings: in vivo; procedure, shortened: as §1
# [15] = Brain to serum concentration ratio, Kp of the compound in C57BL/6 mouse assessed as tesaglitazar level at 9.14 umol/kg, ip by LC-MS/MS analysis; format: ADME, organism-based; procedure, shortened: as §2
# [16] = Prodrug conversion in C57BL/6 mouse brain assessed as tesaglitazar level at 9.14 umol/kg, ip measured after 1 hr in presence of FAAH inhibitor PF-3845 by LC-MS/MS analysis; format: ADME, organism-based; settings: in vivo; procedure, shortened: as §3
# Mus musculus [17] = assay: In vivo agonist activity at PPAR in C57BL/6 mouse assessed upregulation of Pgc1-alpha gene expression at 9.14 umol/kg, ip administered once daily for 7 days by Trizol reagent based RT-qPCR analysis; format: functional, organism-based; procedure, shortened: as §4
# [18] = Renal toxicity in C57BL/6 mouse assessed effect on Fasn gene expression in kidney at 9.14 umol/kg, ip administered once daily for 7 days by Trizol reagent based RT-qPCR analysis; format: organism-based; settings: in vivo, 168 h; procedure, shortened: as §4
structure (smiles),measurement,setting,value
O=C(O)Cc1cc(I)c(Oc2ccc(O)c(I)c2)c(I)c1 [TIRATRICOL],AUC,[1],5108 ng·h/g
CNC(=O)COc1ccc(SCc2sc(-c3ccc(C(F)(F)F)cc3)nc2C)cc1C,AUC,[2],146.3 ng·h/g
same,AUC,[3],2705 ng·h/g
same,Kp,[4],0.054
same,Drug metabolism,[5],Metabolite_Detected
CNC(=O)c1ccc(C#Cc2ccc3c(c2)C(C)(C)CCS3)nc1,AUC,[6],104 ng·h/g
same,AUC,[7],51.34 ng·h/g
same,Kp,[8],2.03
same,Drug metabolism,[9],Metabolite_Notdetected
same,Activity,Mus musculus [10],Active
same,Activity,[11],Non-Toxic
Cc1cc(SCc2sc(-c3ccc(C(F)(F)F)cc3)nc2C)ccc1OCC(=O)O [GW501516],AUC,[1],2330 ng·h/g
same,AUC,[12],41.8 ng·h/g
same,Kp,in vivo,0.018
CC(C)(Oc1ccc(CCNC(=O)c2ccc(Cl)cc2)cc1)C(=O)O [BEZAFIBRATE],AUC,[1],420.7 ng·h/g
same,AUC,[12],5.5 ng·h/g
same,Kp,in vivo,0.013
CC/C(=C(\c1ccc(O)cc1)c1ccc(/C=C/C(=O)O)cc1)c1ccccc1,AUC,[1],169.3 ng·h/g
same,AUC,[12],228.2 ng·h/g
same,Kp,in vivo,1.35
Cc1cc(OCC(=O)O)cc(C)c1Cc1cc(C#Cc2ccc([N+](=O)[O-])cc2)c(O)c(C(C)C)c1,AUC,[1],756.9 ng·h/g
same,AUC,[12],11.9 ng·h/g
same,Kp,in vivo,0.016
CCO[C@@H](Cc1ccc(OCCc2ccc(OS(C)(=O)=O)cc2)cc1)C(=O)NC,AUC,[13],21.9 ng·h/g
same,AUC,[14],374.1 ng·h/g
same,Kp,[15],0.06
same,Drug metabolism,[16],Metabolite_Notdetected
same,Activity,Mus musculus [17],Active
same,Activity,[18],Non-Toxic
